Results taken from ChEMBL document CHEMBL3286225, “Novel carboline derivatives as potent antifungal lead compounds: design, synthesis, and biological evaluation” (ACS Med Chem Lett, 2014).
Converted amounts (≈) assume the structure as drawn. The source made the active and inactive calls. The rule behind the calls is not given here.

What was measured:
Candida albicans [1] = assay: Antifungal activity against fluconazole-sensitive Candida albicans SC5314 assessed as cell membrane damage at 8 ug/ml after 8 hrs by TEM analysis; type: functional, organism-based
In short: (§1)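 Transmission electron microscopy of C. albicans SC5314 cells exposed to 8 μg/mL drug for 8 h; untreated cells as reference; cell wall, membrane, cytoplasm and vacuole morphology inspected.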

Candida albicans [2] = assay: Antifungal activity against fluconazole-sensitive Candida albicans SC5314 assessed as abnormal cell shape at 8 ug/ml after 8 hrs by TEM analysis; type: functional, organism-based; in short: as §1
Candida albicans [3] = assay: Antifungal activity against fluconazole-sensitive Candida albicans SC5314 assessed as change in ergosterol composition at 8 ug/ml after 24 hrs by GC-MS analysis (reference value: 90%); type: functional
In short: (§2)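 C. albicans SC5314 exposed to 8 μg/mL for 24 h, sterols analysed by GC-MS with cholesterol internal standard; each sterol expressed as % of total sterol fraction versus no-drug control; average of three independent experiments.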

Candida albicans [4] = assay: Antifungal activity against fluconazole-sensitive Candida albicans SC5314 assessed as change in obtusifoliol composition at 8 ug/ml after 24 hrs by GC-MS analysis relative to control; type: functional; in short: as §2
Candida albicans [5] = assay: Antifungal activity against fluconazole-sensitive Candida albicans SC5314 assessed as change in lanosterol composition at 8 ug/ml after 24 hrs by GC-MS analysis (reference value: 1.5%); type: functional; in short: as §2
Candida albicans [6] = assay: Antifungal activity against fluconazole-sensitive Candida albicans SC5314 assessed as change in eburicol composition at 8 ug/ml after 24 hrs by GC-MS analysis relative to control; type: functional; in short: as §2
Candida albicans [7] = assay: Antifungal activity against fluconazole-sensitive Candida albicans SC5314 assessed as change in sterol composition at 8 ug/ml after 24 hrs by GC-MS analysis (reference value: 8.5%); type: functional; in short: as §2
Candida tropicalis = assay: Antifungal activity against Candida tropicalis after 7 days by serial dilution method; type: functional; conditions: 168 h
Pichia kudriavzevii = assay: Antifungal activity against Candida krusei 0710397 after 7 days by serial dilution method; type: functional; conditions: Pichia kudriavzevii, 0710397, 168 h
Candida albicans [8] = assay: Antifungal activity against fluconazole-sensitive Candida albicans SC5314 after 24 hrs by serial dilution method; type: functional; conditions: SC5314, 24 h
Candida parapsilosis = assay: Antifungal activity against Candida parapsilosis ATCC 22019 after 24 hrs by serial dilution method; type: functional; conditions: Lodderomyces parapsilosis, ATCC 22019, 24 h
Cryptococcus neoformans = assay: Antifungal activity against Cryptococcus neoformans 32609 after 72 hrs by serial dilution method; type: functional; conditions: Cryptococcus neoformans, 32609, 72 h
Nakaseomyces glabratus = assay: Antifungal activity against Candida glabrata 537 after 24 hrs by serial dilution method; type: functional; conditions: Nakaseomyces glabratus, 537, 24 h
Aspergillus fumigatus = assay: Antifungal activity against Aspergillus fumigatus 07544 after 7 days by serial dilution method; type: functional; conditions: Aspergillus fumigatus, 07544, 168 h
Trichophyton rubrum = assay: Antifungal activity against Trichophyton rubrum Cmccftla after 7 days by serial dilution method; type: functional; conditions: 168 h
Nannizzia gypsea = assay: Antifungal activity against Microsporum gypseum Cmccfmza after 7 days by serial dilution method; type: functional; conditions: 168 h
Candida albicans [9] = assay: Fungicidal activity against fluconazole-sensitive Candida albicans SC5314 at 32 ug/ml after 12 to 48 hrs; type: functional, organism-based
In short: (§3)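 Time-kill: C. albicans (SC5314 or 103) inoculated at 10^5 CFU/mL, untreated or with drug (2–32 μg/mL; fluconazole 32 μg/mL reference); CFU/mL counted after 0, 12, 24 and 48 h.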

Candida albicans [10] = assay: Fungicidal activity against fluconazole-sensitive Candida albicans SC5314 assessed as reduction in fungi density after 24 hrs; type: functional, organism-based; in short: as §3
Candida albicans [11] = assay: Antifungal activity against fluconazole-resistant Candida albicans 103 after 24 hrs by serial dilution method; type: functional; conditions: Candida albicans, 103, 24 h
Candida albicans [12] = assay: Inhibition of biofilm formation of fluconazole-sensitive Candida albicans SC5314 at 64 ug/ml after 48 hrs by XTT assay relative to control; type: functional
In short: (§4)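 Biofilm formation by C. albicans SC5314 or 103 in presence of 2–64 μg/mL drug (fluconazole 64 μg/mL reference); quantified by XTT reduction as % of blank control; mean ± standard deviation of three independent experiments, ANOVA and Student t test.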

Candida albicans [13] = assay: Inhibition of biofilm formation of fluconazole-resistant Candida albicans 103 at 64 ug/ml after 48 hrs by XTT assay; type: functional, organism-based; in short: as §4
Candida albicans [14] = assay: Inhibition of hyphal growth of fluconazole-sensitive Candida albicans SC5314 at 8 ug/ml after 16 hrs by light microscopic analysis; type: functional, organism-based
In short: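 C. albicans SC5314 incubated in RPMI 1640 liquid medium at 37 °C for 16 h with or without drug (2–8 μg/mL); hyphal, pseudohyphal or yeast morphology scored microscopically against blank control.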

Candida albicans [15] = assay: Antifungal activity against fluconazole-resistant Candida albicans 100 after 24 hrs by serial dilution method; type: functional; conditions: Candida albicans, 100, 24 h
Candida albicans [16] = assay: Antifungal activity against fluconazole-resistant Candida albicans 07109 after 24 hrs by serial dilution method; type: functional; conditions: Candida albicans, 07109, 24 h
Candida albicans [17] = assay: Antifungal activity against fluconazole-resistant Candida albicans 805 after 24 hrs by serial dilution method; type: functional; conditions: Candida albicans, 805, 24 h

OC(Cn1cncn1)(Cn1cncn1)c1ccc(F)cc1F [FLUCONAZOLE]
Activity (Candida albicans [1]): Active | Activity (Candida albicans [2]): Active | Activity (Candida albicans [3]): 0.6% | Activity (Candida albicans [4]): 6.5% | Activity (Candida albicans [5]): 5.9% | Activity (Candida albicans [6]): 82.2% | Activity (Candida albicans [7]): 4.8% | MIC80 (Candida tropicalis): 1 µg/mL (≈ 3.27 µM) | MIC80 (Pichia kudriavzevii): 4 µg/mL (≈ 13.1 µM) | MIC80 (Candida albicans [8]): 0.5 µg/mL (≈ 1.63 µM) | MIC80 (Candida parapsilosis): 2 µg/mL (≈ 6.53 µM) | MIC80 (Cryptococcus neoformans): 2 µg/mL (≈ 6.53 µM) | MIC80 (Nakaseomyces glabratus): 0.5 µg/mL (≈ 1.63 µM) | MIC80 (Aspergillus fumigatus): > 64 µg/mL | MIC80 (Trichophyton rubrum): 4 µg/mL (≈ 13.1 µM) | MIC80 (Nannizzia gypsea): 1 µg/mL (≈ 3.27 µM) | Activity (Candida albicans [9]): Active | Activity (Candida albicans [10]): inactive | MIC80 (Candida albicans [11]): 4 µg/mL (≈ 13.1 µM) | inhibition (Candida albicans [12]): inactive | inhibition (Candida albicans [13]): inactive | growth inhibition (GI) (Candida albicans [14]): inactive | MIC80 (Candida albicans [15]): > 1020 µg/mL | MIC80 (Candida albicans [16]): > 1020 µg/mL | MIC80 (Candida albicans [17]): > 1020 µg/mL
